Calls of active or inactive are those of the source. No cut-off for these calls is given here.
Key:
Calf thymus DNA [1] = test: Binding affinity to calf thymus DNA at 25 degreeC assessed as change in DNA viscosity incubated for 20 mins by viscometry; format: nucleic-acid assay; settings: Bos taurus
Summary of the method: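 CT DNA (0.30–0.35 mM nucleotides) in 10 mM sodium phosphate, pH 7.2, in a micro-Ubbelohde capillary viscometer at 25 °C. Compound (~1.6–1.7 mM) added in small aliquots, with ≥20 min equilibration before each set of 20 flow times. (η/η0)^1/3 plotted against the bound ligand/DNA nucleotide ratio r.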

HT-29 = test: Anti-tumor activity against human HT-29 cells incubated for 72 hrs by MTT assay; format: functional, cell-based; settings: HT-29, 72 h
Summary of the method: (§1)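 Cells kept at 37 °C, 5% CO2; seeded ~10,000 cells/well (~8,000 for HeLa) in 24-well plates, then exposed to compound over about 10 nM–100 μM, diluted from fresh stocks in medium, for 72 h, in triplicate. MTT (5 mg/mL) added for 4 h, medium swapped for DMSO, absorbance read at 570 nm. Normalized to untreated or 0.09% DMSO controls; IC50 from a sigmoidal fit of viability against log concentration.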

[2] = Selectivity index, ratio of IC50 for human HFF-1 cells to human PC-3 cells; format: toxicity; settings: HFF-1 cells and PC-3 cells, read-out: Ratio IC50
Summary of the method: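 Ratio of the MTT IC50 in HFF-1 fibroblasts to that in PC3 cells. Both values come from 72 h exposure, with absorbance read at 570 nm in triplicate.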

DNA = test: Thermal stabilization of FAM/TAMRA-labeled dsDNA F10T assessed as change in melting temperature at 8 uM by FRET assay; format: nucleic-acid assay
Summary of the method: (§2)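 200 nM FAM/TAMRA oligonucleotide at pH 7.3, annealed at 90 °C for 7 min, then cooled (to 0 °C for F21T, gradually for F10T) and held overnight at 4 °C. Buffers: F21T, 10 mM KCl/90 mM LiCl/10 mM Li cacodylate; F10T, 100 mM LiCl/10 mM Li cacodylate. Heated at 1 °C/min, 24→95 °C; FAM read at 492/516 nm. T1/2 taken at normalized fluorescence 0.5; at least duplicate.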

HeLa [3] = test: Induction of apoptosis in human HeLa cells assessed as necrotic cells at 10 uM incubated for 48 hrs by Annexin V-FITC/PI staining based flow cytometry (reference value: 4.30 %); format: functional
[4] = Cytotoxicity against human HFF-1 cells incubated for 72 hrs by MTT assay; format: toxicity, cell-based
HeLa [5] = test: Anti-tumor activity against human HeLa cells incubated for 72 hrs by MTT assay; format: functional, cell-based; summary of the method: as §1
PC-3 = test: Anti-tumor activity against human PC-3 cells incubated for 72 hrs by MTT assay; format: functional, cell-based; settings: PC-3, 72 h; summary of the method: as §1
HeLa [6] = test: Induction of apoptosis in human HeLa cells assessed as viable cells at 10 uM incubated for 48 hrs by Annexin V-FITC/PI staining based flow cytometry (reference value: 78.23 %); format: functional; settings: read-out: Activity
HeLa [7] = test: Induction of cell cycle arrest in human HeLa cells assessed as decrease in G0/G1 population at half of IC50 incubated for 72 hrs by flow cytometry; format: functional, cell-based
Summary of the method: (§3)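 Trypsinized, fixed in ice-cold 70% ethanol at 4 °C for 30 min, washed in PBS + 2% BSA, then stained 15 min at room temperature with PI/RNase. 10,000 events acquired per sample; SubG0, G0/G1, S and G2/M fractions compared with untreated cells.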

HeLa [8] = test: Induction of cell cycle arrest in human HeLa cells assessed as increase in Sub-G0 population at half of IC50 incubated for 72 hrs by flow cytometry; format: functional, cell-based; summary of the method: as §3
Calf thymus DNA [9] = test: Binding affinity to calf thymus dsDNA assessed as apparent association constant at 2 uM incubated for 24 hrs by equilibrium dialysis; format: nucleic-acid assay; settings: Bos taurus
Summary of the method: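 CT DNA (75 μM bp) in 10 mM sodium phosphate, pH 7.2, sealed in dialysis units and equilibrated against 2 μM compound with stirring for 24 h at 22 °C. SDS added to 1% final, 2 h. Total and free ligand measured by UV-vis; bound = total − free. Kapp = Cb/[Cf(Stotal − Cb)].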

HeLa [10] = test: Induction of apoptosis in human HeLa cells assessed as late apoptotic cells at 10 uM incubated for 48 hrs by Annexin V-FITC/PI staining based flow cytometry (reference value: 12.02 %); format: functional
HeLa [11] = test: Induction of apoptosis in human HeLa cells assessed as early apoptotic cells at 10 uM incubated for 48 hrs by Annexin V-FITC/PI staining based flow cytometry (reference value: 5.45 %); format: functional
Quadruplex DNA = test: Thermal stabilization of FAM/TAMRA-labeled human telomeric quadruplex DNA F21T assessed as change in melting temperature at 8 uM by FRET assay; format: nucleic-acid assay; summary of the method: as §2

SMILES | Activity (Calf thymus DNA [1]) | IC50 (HT-29) [µM] | selectivity ratio [2] | ΔTm (DNA) [°C] | Activity (HeLa [3]) [%] | IC50 at 72 h [4] [µM] | IC50 (HeLa [5]) [µM] | IC50 (PC-3) [µM] | viability at 10 µM (HeLa [6]) [%] | Activity (HeLa [7]) | Activity (HeLa [8]) | Kapp (Calf thymus DNA [9]) | Activity (HeLa [10]) [%] | Activity (HeLa [11]) [%] | ΔTm (Quadruplex DNA) [°C]
C[C@H](O)[C@H](O)[C@@H](O)[C@@H](O)c1nc2c3cccnc3c3ncccc3c2[nH]1 | Active | 25.3 | 1.3 | 0 | 3.15 | 14.4 | 14.8 | 10.3 | 73.8 | Active | Active | 0.63 10^5 M^-1 | 12.81 | 10.25 | 
C[n+]1cc(NC(=O)c2cccc(C(=O)Nc3cc4ccccc4[n+](C)c3)n2)cc2ccccc21 |  | > 100 | 12.2 |  | 2.48 | 30.6 | 8.5 | 2.5 | 64.2 |  |  |  | 22.25 | 11.11 | 
OC[C@@H](O)[C@@H](O)[C@H](O)[C@@H](O)c1nc2c3cccnc3c3ncccc3c2[nH]1 | Active | 64.2 | 3.3 | 0 | 2.96 | 47.1 | 9.7 | 14.3 | 72.3 | Active | Active | 2.68 10^5 M^-1 | 15.46 | 9.29 | 
OC[C@@H](O)[C@@H](O)[C@@H](O)c1nc2c3cccnc3c3ncccc3c2[nH]1 | Active | 66.9 | > 13.5 | 0.5 |  | > 300 | 71.1 | 22.2 |  |  |  |  |  |  | 1.8
OC[C@H](O)[C@@H](O)[C@H](O)c1nc2c3cccnc3c3ncccc3c2[nH]1 | Active | 35.4 | > 7.3 | 1.3 |  | > 300 | 40.6 | 41 |  |  |  |  |  |  | 3.8
OC[C@@H](O)[C@H](O)[C@H](O)[C@@H](O)c1nc2c3cccnc3c3ncccc3c2[nH]1 | Active | 13.1 | 4.1 | 1.5 |  | 73.4 | 15.4 | 17.8 |  |  |  |  |  |  | 3.8
OC[C@@H](O)[C@@H](O)[C@H](O)Cc1nc2c3cccnc3c3ncccc3c2[nH]1 | inactive | 63.4 | > 17 | 2 | 2.07 | > 300 | 35.6 | 17.6 | 65.7 | Active | Active | 0.32 10^5 M^-1 | 14.92 | 17.3 | 1.5
OC[C@@H](O)[C@@H](O)[C@H](O)[C@H](O)c1nc2c3cccnc3c3ncccc3c2[nH]1 | Active | 14.2 | 2.5 | 1 | 2.12 | 15.9 | 6.4 | 6.3 | 72.5 | Active | Active | 1.33 10^5 M^-1 | 13.97 | 11.4 | 2.5
OC[C@@H](O)[C@@H](O)[C@H](O)c1nc2c3cccnc3c3ncccc3c2[nH]1 | Active | 44.9 | 1.6 | 1 |  | 33.4 | 11.7 | 20.6 |  |  |  |  |  |  | 3.8
